This is an account of results in ChEMBL document CHEMBL4266052, “Evaluation of Inhibitory Activities of UK-2A, an Antimycin-Type Antibiotic, and Its Synthetic Analogues against the Production of Anti-inflammatory Cytokine IL-4” (J Nat Prod, 2018).

Data set [1] relates to RBL-2H3. As to the kind of experiment: Cytotoxicity against rat RBL2H3 cells assessed as inhibition of cell proliferation at >5 nM after 24 hrs by CCK8 assay. It is filed as cell-based. The note with it: rbl-2h3, 24 h. Background: Tetrazolium dyes change colour on reduction, which living cells bring about.
Data set [2] has as its system RBL-2H3. As to the kind of experiment: Anti-inflammatory activity in DNP-IgE-stimulated rat RBL2H3 cells assessed as reduction of IL4 secretion at >20 nM pretreated for 10 mins followed by DNP-HSA stimulation measured after 1 hr by ELISA. It is filed as functional, cell-based. The method, boiled down:
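RBL-2H3 cells, 2.5 × 10^4/well, cultured overnight, then sensitised 2 h with 50 ng/mL anti-DNP IgE in DMEM/10% FBS at 37 °C, 5% CO2. After washing, drug added in DMF (0.05% final). After 10 min, challenged with DNP-HSA (50 ng/mL final) for 1 h. Supernatant rat IL-4 measured by ELISA on Luminex multiplex system. Mean ± SEM, n = 3.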
A general note: ELISA stands for enzyme-linked immunosorbent assay.

Data set [3] deals with RBL-2H3. As to the kind of experiment: Cytotoxicity against rat RBL2H3 cells assessed as inhibition of cell proliferation up to 4000 nM after 24 hrs by CCK8 assay. The following applies: rbl-2h3, 24 h. It is filed as cell-based. The method, boiled down:
(§1)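 RBL-2H3 cells seeded 10^5/well, 12 h at 37 °C, 5% CO2, then exposed to drug in DMEM for 24 h at 37 °C; medium replaced with serum-containing medium, CCK-8 (WST-8) added, absorbance at 450 nm after 1 h. Relative viability vs control, n = 4, Student's t-test p < 0.05.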

For data set [4], the system named is RBL-2H3. As to the kind of experiment: Anti-inflammatory activity in DNP-IgE-stimulated rat RBL2H3 cells assessed as reduction of IL4 secretion pretreated for 10 mins followed by DNP-HSA stimulation measured after 1 hr by ELISA.
For data set [5], the system named is RBL-2H3. As to the kind of experiment: Anti-inflammatory activity in DNP-IgE-stimulated rat RBL2H3 cells assessed as reduction of IL4 secretion at >2000 nM pretreated for 10 mins followed by DNP-HSA stimulation measured after 1 hr by ELISA. It is filed as functional, cell-based. The procedure, abridged: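 RBL-2H3 cells (2.5 × 10^4/well, cultured overnight in DMEM + 10% FBS, penicillin/streptomycin, 37 °C, 5% CO2) sensitized 2 h with 50 ng/mL anti-DNP IgE, washed, then drug in DMF (0.05% final) added 10 min before DNP-HSA (50 ng/mL final); IL-4 in supernatant after 1 h by rat IL-4 ELISA/Luminex. IC50 from dose–response curves.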

The test system of data set [6] is RBL-2H3. As to the kind of experiment: Cytotoxicity against rat RBL2H3 cells assessed as inhibition of cell proliferation at >40 nM after 24 hrs by CCK8 assay. Type of data set: cell-based. The following applies: rbl-2h3, 24 h. The procedure, abridged: as §1

Molecules are shown by their SMILES. The source made the active and inactive calls. No cut-off for these calls is given here.

The IC50 is the concentration that gives 50% inhibition.

With `CCCC[C@H]1C(=O)O[C@H](C)[C@H](NC(=O)c2cccc(NC=O)c2O)C(=O)O[C@@H](C)[C@@H]1OC(=O)CC(C)C` [ANTIMYCIN A3], in the data set with RBL-2H3 [1], the Activity entry is reported as “Toxic”. Besides, the outcome in the data set with RBL-2H3 [2] was Active.
In the case of `CC(C)C(=O)O[C@H]1[C@H](C)OC(=O)[C@@H](NC(=O)c2cccc(NC=O)c2O)COC(=O)[C@@H]1Cc1ccccc1`, in the data set on RBL-2H3 [3], the Activity result is “Non-Toxic”. Also, in the data set with RBL-2H3 [4], the IC50 is 41.3 nM.
As to `COc1ccnc(C(=O)N[C@H]2COC(=O)[C@H](Cc3ccccc3)[C@@H](OC(=O)C(C)C)[C@H](C)OC2=O)c1O`, in the data set on RBL-2H3 [3], the Activity result is on record as “Non-Toxic”. Moreover, in the data set on RBL-2H3 [4], the IC50 was determined as 1380 nM. Moreover, the outcome in the data set on RBL-2H3 [5] was Active.
As to `COc1ccnc(C(=O)N[C@H]2COC(=O)[C@H](Cc3ccccc3)[C@@H](OC(=O)CC(C)C)[C@H](C)OC2=O)c1O`, the Activity entry in the data set with RBL-2H3 [3] was “Non-Toxic”. The IC50 in the data set with RBL-2H3 [4] came to 4390 nM.
As for `CCCCC[C@H]1C(=O)O[C@H](C)[C@H](NC(=O)c2cccc(NC=O)c2O)C(=O)O[C@@H](C)[C@@H]1OC(=O)CC(C)C`, in the data set on RBL-2H3 [1], the Activity result is given as “Toxic”. Further, the outcome with RBL-2H3 [2] was Active.
Turning to `CC(C)C(=O)O[C@H]1[C@H](C)OC(=O)[C@@H](NC(=O)c2cccc(NC=O)c2O)[C@@H](C)OC(=O)[C@@H]1Cc1ccccc1` [SPLENOCIN B], in the data set on RBL-2H3 [6], the Activity entry was “Toxic”. In addition, the outcome in the data set with RBL-2H3 [2] was Active.
As to `CCCC[C@H]1C(=O)OC[C@H](NC(=O)c2nccc(OC)c2O)C(=O)O[C@@H](C)[C@@H]1OC(=O)C(C)C`, the Activity result in the data set with RBL-2H3 [3] is “Non-Toxic”.
Take `CCC[C@H]1C(=O)O[C@H](C)[C@H](NC(=O)c2cccc(NC=O)c2O)C(=O)O[C@@H](C)[C@@H]1OC(=O)CC(C)C`: in the data set on RBL-2H3 [1], the Activity entry is “Toxic”. In addition, the outcome with RBL-2H3 [2] was Active.
The corresponding values for `CCCCCC[C@H]1C(=O)O[C@H](C)[C@H](NC(=O)c2cccc(NC=O)c2O)C(=O)O[C@@H](C)[C@@H]1OC(=O)CC(C)C` [ANTIMYCIN A] are “Toxic” and “Active”.
